ChEMBL document CHEMBL3045615, “Synthesis and herbicidal evaluation of novel 3-[(alpha-hydroxy-substituted)benzylidene]pyrrolidine-2,4-diones” (J Agric Food Chem, 2005)

How the values were obtained:
Format in all cases: functional
[1] = tested on: Brassica rapa subsp. oleifera; experiment: Herbicidal activity against Brassica rapa subsp. oleifera assessed as inhibition in green house at 1500 g/ha pre-emergence treatment measured after 15 days; conditions: 360 h
Summary of the method: (§1)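 Greenhouse pot test. Two replicates per treatment. Control was the same amount of water, N,N-dimethylformamide and Tween 20. Fresh weights were taken 15 days after treatment, and percentage inhibition was calculated relative to controls.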

[2] = tested on: Echinochloa crus-galli; experiment: Herbicidal activity against Echinochloa crus-galli (barnyard grass) assessed as inhibition of seedling growth at 100 ug/ml at 28 +/- 1 degC measured after 65 hr by cup test
[3] = tested on: Echinochloa crus-galli; experiment: Herbicidal activity against Echinochloa crus-galli (barnyard grass) assessed as inhibition of seedling growth at 10 ug/ml at 28 +/- 1 degC measured after 65 hr by cup test
[4] = tested on: Brassica rapa subsp. oleifera; experiment: Herbicidal activity against Brassica rapa subsp. oleifera assessed as inhibition of root growth at 100 ug/ml at 28 +/- 1 degC measured after 65 hr by root test
Summary of the method: (§2)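 Rape seeds were presoaked 4 h in distilled water. About 15 seeds were placed per 6-cm Petri plate on filter paper pre-wetted with 2 mL inhibitor solution. Plates germinated in the dark for 65 h at 28 ± 1 °C. Root length of 10 roots per plate was measured and averaged. Result expressed as percentage inhibition.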

[5] = tested on: Brassica rapa subsp. oleifera; experiment: Herbicidal activity against Brassica rapa subsp. oleifera assessed as inhibition of root growth at 10 ug/ml at 28 +/- 1 degC measured after 65 hr by root test; summary of the method: as §2
[6] = tested on: Digitaria sanguinalis; experiment: Herbicidal activity against Digitaria sanguinalis (hairy crabgrass) assessed as inhibition in green house at 375 g/ha pre-emergence treatment measured after 15 days; conditions: 360 h; summary of the method: as §1
[7] = tested on: Digitaria sanguinalis; experiment: Herbicidal activity against Digitaria sanguinalis (hairy crabgrass) assessed as inhibition in green house at 750 g/ha pre-emergence treatment measured after 15 days; conditions: 360 h; summary of the method: as §1
[8] = tested on: Echinochloa crus-galli; experiment: Herbicidal activity against Echinochloa crus-galli (barnyard grass) assessed as inhibition in green house at 375 g/ha pre-emergence treatment measured after 15 days; conditions: 360 h; summary of the method: as §1
[9] = tested on: Echinochloa crus-galli; experiment: Herbicidal activity against Echinochloa crus-galli (barnyard grass) assessed as inhibition in green house at 750 g/ha pre-emergence treatment measured after 15 days; conditions: 360 h; summary of the method: as §1
[10] = tested on: Echinochloa crus-galli; experiment: Herbicidal activity against Echinochloa crus-galli (barnyard grass) assessed as inhibition in green house at 1500 g/ha post-emergence treatment measured after 15 days; conditions: 360 h; summary of the method: as §1
[11] = tested on: Echinochloa crus-galli; experiment: Herbicidal activity against Echinochloa crus-galli (barnyard grass) assessed as inhibition in green house at 1500 g/ha pre-emergence treatment measured after 15 days; conditions: 360 h; summary of the method: as §1
[12] = tested on: Amaranthus retroflexus; experiment: Herbicidal activity against Amaranthus retroflexus assessed as inhibition in green house at 1500 g/ha pre-emergence treatment measured after 15 days; conditions: 360 h; summary of the method: as §1
[13] = tested on: Amaranthus retroflexus; experiment: Herbicidal activity against Amaranthus retroflexus assessed as inhibition in green house at 1500 g/ha post-emergence treatment measured after 15 days; conditions: 360 h; summary of the method: as §1
[14] = tested on: Brassica rapa subsp. oleifera; experiment: Herbicidal activity against Brassica rapa subsp. oleifera assessed as inhibition in green house at 1500 g/ha post-emergence treatment measured after 15 days; conditions: 360 h; summary of the method: as §1
[15] = tested on: Digitaria sanguinalis; experiment: Herbicidal activity against Digitaria sanguinalis (hairy crabgrass) assessed as inhibition in green house at 1500 g/ha post-emergence treatment measured after 15 days; conditions: 360 h; summary of the method: as §1
[16] = tested on: Digitaria sanguinalis; experiment: Herbicidal activity against Digitaria sanguinalis (hairy crabgrass) assessed as inhibition in green house at 1500 g/ha pre-emergence treatment measured after 15 days; conditions: 360 h; summary of the method: as §1

SMILES | inhibition at 1500 g/ha [1] | inhibition at 100 µg/mL [2] | inhibition at 10 µg/mL [3] | inhibition at 100 µg/mL [4] | inhibition at 10 µg/mL [5] | inhibition at 375 g/ha [6] | inhibition at 750 g/ha [7] | inhibition at 375 g/ha [8] | inhibition at 750 g/ha [9] | inhibition at 1500 g/ha [10] | inhibition at 1500 g/ha [11] | inhibition at 1500 g/ha [12] | inhibition at 1500 g/ha [13] | inhibition at 1500 g/ha [14] | inhibition at 1500 g/ha [15] | inhibition at 1500 g/ha [16]
COc1ccc(/C(O)=C2\C(=O)CN(C(C)C)C2=O)cc1 | 0% | 80% | 80% | 71% | 12% | 38% | 54% | 20% | 92% | 75% | 98% | 11% | 0% | 6% |  | 
Cc1ccccc1/C(O)=C1\C(=O)CN(C(C)C)C1=O | 0% | 77% | 77% | 62% | 15% | 30% | 66% | 43% | 68% | 76% | 84% | 50% | 0% | 44% |  | 
Cc1ccc(/C(O)=C2\C(=O)CN(C(C)C)C2=O)cc1 | 24% | 78% | 77% | 86% | 8% |  | 0% |  | 22% | 67% | 77% | 11% | 0% | 20% |  | 
COc1ccc(/C(O)=C2\C(=O)CN(C(C)(C)C)C2=O)cc1 | 21% | 80% | 79% | 78% | 5% | 8% | 58% | 0% | 73% | 66% | 93% | 23% | 0% | 0% |  | 
Cc1ccc(/C(O)=C2\C(=O)CN(C(C)(C)C)C2=O)cc1 |  | 48% | 36% | 88% | 14% |  |  |  |  |  |  |  |  |  |  | 
COc1ccccc1/C(O)=C1\C(=O)CN(C(C)C)C1=O | 0% | 78% | 77% | 59% | 3% |  |  |  |  | 87% | 93% | 16% | 0% | 21% |  | 
Cc1ccc(/C(O)=C2\C(=O)CN(C(C)C)C2=O)c(C)c1 | 20% | 76% | 74% | 54% | 10% |  |  |  |  | 66% | 71% | 13% | 0% | 16% |  | 
CC(C)N1CC(=O)/C(=C(/O)c2ccc(C(C)(C)C)cc2)C1=O |  | 44% | 28% | 85% | 0% |  |  |  |  |  |  |  |  |  |  | 
CCCCCc1ccc(/C(O)=C2\C(=O)CN(C(C)C)C2=O)cc1 |  | 12% | 5.7% | 29% | 14% |  |  |  |  |  |  |  |  |  |  | 
CCCc1ccc(/C(O)=C2\C(=O)CN(C(C)C)C2=O)cc1 |  | 57% | 27% | 86% | 60% |  |  |  |  |  |  |  |  |  |  | 
CC(C)(C)c1ccc(/C(O)=C2\C(=O)CN(C(C)(C)C)C2=O)cc1 |  | 18% | 4% | 79% | 64% |  |  |  |  |  |  |  |  |  |  | 
CC(C)c1ccc(/C(O)=C2\C(=O)CN(C(C)(C)C)C2=O)cc1 |  | 18% | 10% | 83% | 75% |  |  |  |  |  |  |  |  |  |  | 
CCCCCc1ccc(/C(O)=C2\C(=O)CN(C3CC3)C2=O)cc1 |  | 23% | 5% | 57% | 0% |  |  |  |  |  |  |  |  |  |  | 
O=C1CN(C2CC2)C(=O)/C1=C(\O)c1cccc(Oc2ccccc2)c1 | 0% | 66% | 58% | 80% | 28% |  |  |  |  | 15% | 0% | 0% | 9% | 3% | 10% | 0%
COc1ccc(/C(O)=C2\C(=O)CN(C3CC3)C2=O)c(OC)c1 |  | 79% | 78% | 77% | 16% |  |  |  |  |  |  |  |  |  |  | 
Cc1cc(C)cc(/C(O)=C2\C(=O)CN(C(C)C)C2=O)c1 |  | 42% | 22% | 81% | 3% |  |  |  |  |  |  |  |  |  |  | 

SMILES | inhibition at 1500 g/ha [1] | inhibition at 100 µg/mL [2] | inhibition at 10 µg/mL [3] | inhibition at 100 µg/mL [4] | inhibition at 10 µg/mL [5] | inhibition at 375 g/ha [6] | inhibition at 750 g/ha [7] | inhibition at 375 g/ha [8] | inhibition at 750 g/ha [9] | inhibition at 1500 g/ha [10] | inhibition at 1500 g/ha [11] | inhibition at 1500 g/ha [12] | inhibition at 1500 g/ha [13] | inhibition at 1500 g/ha [14] | inhibition at 1500 g/ha [15] | inhibition at 1500 g/ha [16]
Cc1cc(C)cc(/C(O)=C2\C(=O)CN(C(C)(C)C)C2=O)c1 |  | 40% | 1% | 82% | 41% |  |  |  |  |  |  |  |  |  |  | 
COc1ccc(/C(O)=C2\C(=O)CN(C(C)(C)C)C2=O)cc1OC |  | 59% | 0% | 70% | 58% |  |  |  |  |  |  |  |  |  |  | 
COc1ccc(/C(O)=C2\C(=O)CN(C3CC3)C2=O)cc1OC | 0% | 65% | 0% | 72% | 69% |  |  |  |  | 3% | 0% | 0% | 0% | 0% | 0% | 11%
Cc1cc(C)cc(/C(O)=C2\C(=O)CN(C3CC3)C2=O)c1 |  | 29% | 0% | 86% | 70% |  |  |  |  |  |  |  |  |  |  | 
COc1cc(/C(O)=C2\C(=O)CN(C3CC3)C2=O)cc(OC)c1OC |  | 26% | 4% | 60% | 45% |  |  |  |  |  |  |  |  |  |  | 
CCCc1ccc(/C(O)=C2\C(=O)CN(C3CC3)C2=O)cc1 |  | 41% | 8% | 75% | 0% |  |  |  |  |  |  |  |  |  |  | 
COCCOCOc1cccc(/C(O)=C2\C(=O)CN(C3CC3)C2=O)c1 |  | 33% | 4% | 35% | 0% |  |  |  |  |  |  |  |  |  |  | 
COCCOCOc1ccc(/C(O)=C2\C(=O)CN(C3CC3)C2=O)cc1 |  | 12% | 0% | 51% | 19% |  |  |  |  |  |  |  |  |  |  | 
COc1ccc(/C(O)=C2\C(=O)CN(C(C)C)C2=O)cc1OC |  | 76% | 68% | 34% | 24% |  |  |  |  |  |  |  |  |  |  | 
CC(C)c1ccc(/C(O)=C2\C(=O)CN(C(C)C)C2=O)cc1 |  | 39% | 0% | 74% | 0% |  |  |  |  |  |  |  |  |  |  | 
COc1cc(/C(O)=C2\C(=O)CN(C(C)C)C2=O)cc(OC)c1OC |  | 0% | 0% | 69% | 61% |  |  |  |  |  |  |  |  |  |  | 
COc1cc(OC)c(/C(O)=C2\C(=O)CN(C(C)C)C2=O)cc1OC |  | 64% | 0% | 62% | 60% |  |  |  |  |  |  |  |  |  |  | 
COCCOCOc1ccccc1/C(O)=C1\C(=O)CN(C(C)C)C1=O |  | 52% | 17% | 28% | 7% |  |  |  |  |  |  |  |  |  |  | 
COCCOCOc1cccc(/C(O)=C2\C(=O)CN(C(C)C)C2=O)c1 |  | 74% | 8% | 10% | 0% |  |  |  |  |  |  |  |  |  |  | 
COCCOCOc1ccc(/C(O)=C2\C(=O)CN(C(C)C)C2=O)cc1 |  | 21% | 0% | 51% | 19% |  |  |  |  |  |  |  |  |  |  | 
